Results reported in ChEMBL document CHEMBL4028890, “A Positive Allosteric Modulator of the Serotonin 5-HT2C Receptor for Obesity” (J Med Chem, 2017).
Calls of active or inactive are those of the source. The calls are words filed in the database; no cut-off is given here.

What was measured:
[1] = target: T1, 5-hydroxytryptamine receptor 2C (Homo sapiens) (UniProt P28335); assay: Positive allosteric modulation of human 5-HT2C receptor expressed in human HeLa-K1 cells assessed as potentiation of 5-HT-induced inositol monophosphate release at 10 uM after 20 mins by HTRF assay relative to control; format: functional, cell-based
T1 sequence (whole entry): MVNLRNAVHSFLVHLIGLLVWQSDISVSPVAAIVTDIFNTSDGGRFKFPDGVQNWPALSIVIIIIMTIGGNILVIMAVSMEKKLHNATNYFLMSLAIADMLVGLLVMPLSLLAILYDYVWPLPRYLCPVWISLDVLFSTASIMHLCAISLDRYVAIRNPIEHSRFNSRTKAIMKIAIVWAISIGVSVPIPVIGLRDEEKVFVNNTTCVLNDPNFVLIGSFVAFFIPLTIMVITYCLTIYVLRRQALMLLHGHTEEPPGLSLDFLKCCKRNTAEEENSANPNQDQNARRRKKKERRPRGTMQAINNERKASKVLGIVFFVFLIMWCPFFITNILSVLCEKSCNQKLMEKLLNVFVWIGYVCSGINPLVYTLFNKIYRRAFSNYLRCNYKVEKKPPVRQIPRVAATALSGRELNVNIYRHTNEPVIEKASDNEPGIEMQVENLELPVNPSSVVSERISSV
In short: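 IP-One HTRF assay in CHO-K1 cells (human 5-HT2A, 5-HT2B) or HeLa-K1 cells (human 5-HT2C), seeded and grown 24 h at 37 °C. Test compound and/or 5-HT added in stimulation buffer, then 20 min at 37 °C before IP1 read-out. Data normalized to 5-HT maximal effect and fitted by nonlinear regression. Triplicates, mean ± SD.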

Rattus norvegicus [2] = assay: Antiobesity activity in Wistar rat assessed as reduction in food intake at 2 mg/kg, ip after 4 hrs in presence of 5-HT2C antagonist SB-242084; format: functional, organism-based
In short: (§1)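 Male Wistar rats, 200−250 g, aged 10−12 weeks, food-deprived 16 h before refeeding. Compound given ip in sterile saline; food and water intake measured at 30, 60, 120 and 240 min after food presentation. Where used, antagonist (3 mg/kg, ip) or other pretreatments were injected 30 min before the compound. Mean ± SEM, at least eight rats per group.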

Rattus norvegicus [3] = assay: Antiobesity activity in Wistar rat assessed as reduction in food intake at 2 mg/kg, ip measured up to 4 hrs; format: functional, organism-based; in short: as §1
Rattus norvegicus [4] = assay: Antiobesity activity in Wistar rat assessed as reduction in food intake at 2 mg/kg, ip after 4 hrs; format: functional, organism-based; in short: as §1

Structure (SMILES) | Activity [1] [%] | other results
c1ccc(Cn2cc(CNc3ccncn3)c3ccccc32)cc1 | 0 | 
Cc1ncccc1NCc1cn(Cc2ccccc2)c2ccccc12 | 0 | 
c1ccc(Cn2cc(CNc3ccnnc3)c3ccccc32)cc1 | 0 | 
Cc1cccc(Cn2cc(CNc3cccnc3)c3ccccc32)c1 | 27 | 
Clc1ccccc1Cn1cc(CNc2cccnc2)c2ccccc21 | 7 | 
c1cncc(Cn2cc(CNc3cccnc3)c3ccccc32)c1 | 25 | 
Brc1cccc(Cn2cc(CNc3cccnc3)c3ccccc32)c1 | 7 | 
Brc1ccccc1Cn1cc(CNc2cccnc2)c2ccccc21 | 0 | 
Fc1ccc(Cn2cc(CNc3cccnc3)c3ccccc32)c(F)c1 | 9 | 
Clc1ccc(Cn2cc(CNc3cccnc3)c3ccccc32)cc1 | 13 | 
c1cncc(NCc2cn(Cc3ccncc3)c3ccccc23)c1 | 9 | 
Brc1ccc(Cn2cc(CNc3cccnc3)c3ccccc32)cc1 | 6 | 
c1ccc(Cn2cc(CNc3ccccn3)c3ccccc32)cc1 | 25 | 
c1ccc(Cn2cc(CNc3ncccn3)c3ccccc32)cc1 | 0 | 
COc1ccccc1Cn1cc(CNc2cccnc2)c2ccccc21 | 0 | 
O=C1Nc2cc(Cl)c(Cl)cc2N2CCNC[C@H]12 |  | Activity (Rattus norvegicus [2]): inactive; Activity (Rattus norvegicus [3]): Active; Activity (Rattus norvegicus [4]): inactive
Clc1cccc(Cn2cc(CNc3cccnc3)c3ccccc32)c1 | 26 | 
FC(F)(F)c1ccccc1Cn1cc(CNc2cccnc2)c2ccccc21 | 9 | 
Cc1ccccc1Cn1cc(CNc2cccnc2)c2ccccc21 | 7 | 
